In PubChem BioAssay:
Activity calls are given as the source filed them.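 The calls were made as follows, unless noted: active = GFP response above 150% of the DMSO level; inconclusive = fewer than 70 events counted for a yeast strain; inactive = the rest.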

Assays:
[1] = RPL19A-GFP modulators, yeast TOR pathway, confirmation, cell-based, S. cerevisiae, flow cytometry, cherry picks, mother/daughter gates (AID 2270;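 active = GFP response below 50% of the DMSO control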); conditions: S. cerevisiae RPL19A-GFP strain, 3 h, at 10 µM, stronger effect = lower value, 100 = same GFP as DMSO wells
[2] = LAP4-GFP expression modulators in yeast, confirmation, cell-based, cherry picks, flow cytometry, mother/daughter gates (AID 2271;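 active = GFP response above 150% of the DMSO control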;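 also: ratio of sample to DMSO plate mean so 100% equals DMSO level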); conditions: S. cerevisiae LAP4-GFP strain, 3 h, at 10 µM, stronger effect = higher value, 100 means same as DMSO control
Summary of the method: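 System: GFP-fusion yeast strain; Incubation: compound exposure 3 h at 30 °C, end-over-end rotation; Measured by: GFP by flow cytometry; Read-out: median GFP fluorescence as percent of plate-mean DMSO wells; Medium: synthetic complete (SC) yeast growth medium; Compound: single test-compound dose, 10 µM final; Benchmarks: DMSO-only negative wells, rapamycin 400 ng/mL positive wells.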

[3] = modulators of MEP2-GFP levels in yeast, confirmation, S. cerevisiae, flow cytometry GFP, cherry picks (AID 2272;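 active = GFP response above 150% of the DMSO control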;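 also: ratio of well signal to plate DMSO mean so 100% equals DMSO level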); conditions: S. cerevisiae MEP2-GFP strain, 3 h, at 10 µM, stronger effect = higher value
[4] = AGP1-GFP expression modulators, hit retest, confirmation, cell-based, flow cytometry, S. cerevisiae, cherry picks (AID 2273);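 also: median GFP channel fluorescence over the whole cell population gate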; conditions: S. cerevisiae AGP1-GFP strain, 3 h, at 10 µM
[5] = modulators of CIT2-GFP expression in yeast, confirmation, S. cerevisiae, GFP fusion, cherry picks, mother/daughter gates (AID 2274); conditions: S. cerevisiae CIT2-GFP strain, flow cytometry, 3 h, at 10 µM, stronger effect = higher value
[6] = measured here: daughter cell gate
[7] = measured here: mother cell gate
[8] = measured here: daughter cell gate response
[9] = measured here: mother cell gate response

Structure (SMILES)	GFP response vs DMSO [1]	GFP response vs DMSO [1, 6]	GFP response vs DMSO [1, 7]	GFP response relative to DMSO [2]	GFP response relative to DMSO [2, 8]	GFP response relative to DMSO [2, 9]	GFP response vs DMSO [3]	GFP response, % of DMSO [4]	GFP response, % of DMSO [5]	GFP response, % of DMSO [5, 6]	GFP response, % of DMSO [5, 7]
CCCN1CCc2c(sc(NC(=S)NC(=O)c3ccccc3)c2C#N)C1	100% (inactive)	99.6%	97.8%	116% (inactive)	107%	120%	187% (active)	102% (inactive)	106% (inactive)	99.2%	108%
CCn1c(=O)c(C(=O)NCCCO)c(O)c2ccccc21	102% (inactive)	101%	102%	111% (inactive)	111%	112%	114% (inactive)	99.1% (inactive)	106% (inactive)	105%	107%
O=S(=O)(c1ccc(-c2ccccc2)cc1)N1CCOCC1	96.7% (inactive)	96.1%	94.8%	97.7% (inactive)	97.5%	97.4%	103% (inactive)	99.5% (inactive)	95.8% (inactive)	95.8%	93.8%
CCN(CC(O)Cn1c2ccccc2c2ccccc21)S(=O)(=O)c1ccc(F)cc1 (stereo not drawn)	96% (inactive)	96.5%	96.7%	108% (inactive)	107%	108%	97.5% (inactive)	95.8% (inactive)	96.4% (inactive)	96.4%	94.5%
CCCc1[nH]nc2c1C(c1cccc(OC(=O)c3ccco3)c1)C(C#N)=C(N)O2 (stereo not drawn)	98.5% (inactive)	96.7%	96.7%	97.7% (inactive)	96%	98.4%	99.3% (inactive)	106% (inactive)	104% (inactive)	103%	104%
Cc1ccc(/C=C/C(=O)c2ccc(C)cc2)cc1	97.2% (inactive)	96.2%	99.3%	98.8% (inactive)	99.3%	96.5%	99.5% (inactive)	98.2% (inactive)	102% (inactive)	102%	103%
CCN(CC)Cc1csc2ccc(Br)cc12	98.4% (inactive)	97.8%	98.2%	96.2% (inactive)	97.2%	99.3%	102% (inactive)	100% (inactive)	97.8% (inactive)	96.5%	98.7%
O=C(CSc1nnc(-c2ccccn2)n1Cc1ccccc1)N1CCOCC1	103% (inactive)	102%	102%	105% (inactive)	107%	105%	108% (inactive)	101% (inactive)	104% (inactive)	105%	105%
COc1ccc(C(=O)Oc2ccc(/C=N/NC(=O)c3ccccc3OC)cc2[N+](=O)[O-])cc1	102% (inactive)	103%	101%	87.2% (inactive)	87.8%	86.7%	104% (inactive)	101% (inactive)	104% (inactive)	104%	100%
Cc1cc(O)c(C(=O)/C=C/c2ccc(C(C)C)cc2)c(=O)o1	95.4% (inactive)	93.9%	96.6%	104% (inactive)	104%	106%	96.2% (inactive)	100% (inactive)	98.3% (inactive)	99.1%	97.3%
O=C(c1ccccc1[N+](=O)[O-])n1cnc2ccccc21	100% (inactive)	101%	100%	96.1% (inactive)	98.2%	96.2%	94.4% (inactive)	87.1% (inactive)	117% (inactive)	110%	119%
Cc1cc(O)c(C(=O)/C=C/c2ccccc2)c(=O)o1	97.6% (inactive)	101%	96.1%	144% (inactive)	139%	148%	100% (inactive)	97% (inactive)	96.5% (inactive)	99.7%	95.5%
CCN(CC)Cc1c(O)ccc2c(C)c(CC(=O)OC)c(=O)oc12	103% (inactive)	101%	100%	101% (inactive)	97.5%	102%	103% (inactive)	106% (inactive)	100% (inactive)	99.2%	95.6%
CCN(CC)CCNC(=O)Cn1c(-c2ccccn2)nc2ccccc21	99.5% (inactive)	98.1%	99.6%	96.2% (inactive)	98.7%	98.3%	100% (inactive)	94.3% (inactive)	97.8% (inactive)	96.5%	97.7%
O=C(NN1C(=O)/C(=C\c2ccc(O)c([N+](=O)[O-])c2)SC1=S)c1ccccc1Cl	97.4% (inactive)	95.9%	95.8%	126% (inactive)	106%	129%	123% (inactive)	69.8% (inactive)	107% (inactive)	99.1%	106%
COc1ccc(-c2[nH]ncc2-c2ccc(Cl)cc2)c(O)c1	101% (inactive)	97.8%	99.4%	103% (inactive)	100%	105%	102% (inactive)	93.7% (inactive)	104% (inactive)	101%	105%
CCCn1c(=O)c(C(=O)Nc2ccccc2C(=O)OC)c(O)c2ccccc21	101% (inactive)	99%	103%	92.6% (inactive)	94.1%	95.2%	97.8% (inactive)	103% (inactive)	93.9% (inactive)	94.8%	93.4%

Structure (SMILES)	GFP response vs DMSO [1]	GFP response vs DMSO [1, 6]	GFP response vs DMSO [1, 7]	GFP response relative to DMSO [2]	GFP response relative to DMSO [2, 8]	GFP response relative to DMSO [2, 9]	GFP response vs DMSO [3]	GFP response, % of DMSO [4]	GFP response, % of DMSO [5]	GFP response, % of DMSO [5, 6]	GFP response, % of DMSO [5, 7]
O=C(OCc1ccco1)c1ccc(S(=O)(=O)N2CCCCC2)cc1	101% (inactive)	97.9%	101%	98.2% (inactive)	97.5%	98.4%	99% (inactive)	96.1% (inactive)	102% (inactive)	99.2%	91.9%
O=C(Nc1nc2ccc(F)cc2s1)c1ccccn1	102% (inactive)	102%	99.3%	185% (active)	156%	193%	116% (inactive)	107% (inactive)	99.7% (inactive)	105%	92.8%
CN(CCCS(=O)(=O)[O-])c1ccc(/C=C/c2ccc3ccccc3[n+]2C)cc1	101% (inactive)	100%	101%	102% (inactive)	102%	104%	111% (inactive)	99.6% (inactive)	106% (inactive)	106%	106%
COC(=O)Cn1nc(-c2ccccc2)c2cc(Cl)ccc21	101% (inactive)	100%	101%	104% (inactive)	104%	104%	109% (inactive)	102% (inactive)	114% (inactive)	116%	112%
CC(C)c1ccc2c(c1)C1(NN=C(c3ccccc3)S1)C(=O)N2 (stereo not drawn)	105% (inactive)	107%	104%	96.2% (inactive)	95.6%	98.3%	100% (inactive)	95.7% (inactive)	91.3% (inactive)	96.5%	88%
N#C/C(=C\c1ccc(N2CCOCC2)o1)c1ccccc1	98.2% (inactive)	97.3%	98.5%	102% (inactive)	102%	103%	104% (inactive)	93.8% (inactive)	104% (inactive)	104%	103%
Cc1ccc(Sc2ccc([N+](=O)[O-])cc2[N+](=O)[O-])nc1	99.7% (inactive)	101%	100%	103% (inactive)	100%	105%	97.8% (inactive)	97.4% (inactive)	104% (inactive)	99.7%	105%
CC(=O)Nc1ccc(-c2csc(NC(=O)c3ccc(C)o3)n2)cc1	98.4% (inactive)	98.1%	99.8%	97.9% (inactive)	99.2%	98.3%	100% (inactive)	98.3% (inactive)	105% (inactive)	106%	104%
O=C(COc1c(Br)cc(Br)c2cccnc12)N1CCc2ccccc2C1	98.2% (inactive)	97.8%	97.2%	140% (inactive)	124%	144%	112% (inactive)	93.2% (inactive)	101% (inactive)	102%	95.6%
O=C1C(Cl)=C(N2CCN(Cc3ccccc3)CC2)C(=O)N1c1ccccc1	98.6% (inactive)	98.4%	98.5%	96.2% (inactive)	95.6%	96.2%	100% (inactive)	97.8% (inactive)	99.1% (inactive)	98.1%	96.6%
CCn1c(=O)c(C(=O)Nc2nc3ccccc3[nH]2)c(O)c2ccccc21	82.3% (inactive)	87.3%	67%	169% (active)	109%	185%	159% (inactive)	96.2% (inactive)	128% (inactive)	99.1%	109%
O=C(Nc1nc(-c2ccc(F)cc2)cs1)c1cnccn1	97.8% (inactive)	98.3%	98.1%	101% (inactive)	97.9%	101%	110% (inactive)	96.2% (inactive)	105% (inactive)	98.3%	104%
COc1ccc(OCC(O)CNC(=O)/C=C/c2cccc([N+](=O)[O-])c2)cc1 (stereo not drawn)	100% (inactive)	100%	100%	104% (inactive)	102%	104%	101% (inactive)	107% (inactive)	103% (inactive)	103%	104%
Cc1c(C(=O)NCCSCc2cccc(C(F)(F)F)c2)cnn1-c1ccc(F)cc1	102% (inactive)	103%	103%	98.8% (inactive)	96.5%	98.5%	104% (inactive)	99.1% (inactive)	108% (inactive)	102%	108%
CCCc1[nH]nc2c1C(c1ccc(OCCN3CCOCC3)c(OC)c1)C(C#N)=C(N)O2 (stereo not drawn)	96.6% (inactive)	96.4%	98.2%	97.9% (inactive)	99.2%	96.1%	102% (inactive)	93.9% (inactive)	101% (inactive)	103%	101%
Cc1ccc(S(=O)(=O)N2CCCC2C(=O)Oc2ccccc2)cc1 (stereo not drawn)	98.8% (inactive)	99.1%	99.5%	99.2% (inactive)	99.2%	99.3%	100% (inactive)	95.6% (inactive)	98.3% (inactive)	97.2%	97.3%
